The target of assay [1] is Non-receptor tyrosine-protein kinase TYK2 (Homo sapiens, UniProt P29597). The experiment in a line: Inhibition of human TYK2 using KKSRGDYMTMQIG as substrate in presence of [gamma-33P]-ATP. The procedure, abridged: (§1)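 Kinase inhibition was tested by radiometric "Hotspot" profiling at a contract laboratory with 10 μM ATP.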
Assay [2] addresses Histone deacetylase 2 (Homo sapiens, UniProt Q92769). Kind of assay: Inhibition of C-terminal GST tagged human recombinant HDAC2 (1 to 488 residues) expressed in Baculovirus infected insect cells in presence of ATP. The procedure, abridged: (§2)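 HDAC enzyme inhibition was run by a contract laboratory.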
In assay [3] the target is T1, Protein deacetylase HDAC6 (Homo sapiens, UniProt Q9UBN7).
T1 sequence (Q9UBN7 whole entry): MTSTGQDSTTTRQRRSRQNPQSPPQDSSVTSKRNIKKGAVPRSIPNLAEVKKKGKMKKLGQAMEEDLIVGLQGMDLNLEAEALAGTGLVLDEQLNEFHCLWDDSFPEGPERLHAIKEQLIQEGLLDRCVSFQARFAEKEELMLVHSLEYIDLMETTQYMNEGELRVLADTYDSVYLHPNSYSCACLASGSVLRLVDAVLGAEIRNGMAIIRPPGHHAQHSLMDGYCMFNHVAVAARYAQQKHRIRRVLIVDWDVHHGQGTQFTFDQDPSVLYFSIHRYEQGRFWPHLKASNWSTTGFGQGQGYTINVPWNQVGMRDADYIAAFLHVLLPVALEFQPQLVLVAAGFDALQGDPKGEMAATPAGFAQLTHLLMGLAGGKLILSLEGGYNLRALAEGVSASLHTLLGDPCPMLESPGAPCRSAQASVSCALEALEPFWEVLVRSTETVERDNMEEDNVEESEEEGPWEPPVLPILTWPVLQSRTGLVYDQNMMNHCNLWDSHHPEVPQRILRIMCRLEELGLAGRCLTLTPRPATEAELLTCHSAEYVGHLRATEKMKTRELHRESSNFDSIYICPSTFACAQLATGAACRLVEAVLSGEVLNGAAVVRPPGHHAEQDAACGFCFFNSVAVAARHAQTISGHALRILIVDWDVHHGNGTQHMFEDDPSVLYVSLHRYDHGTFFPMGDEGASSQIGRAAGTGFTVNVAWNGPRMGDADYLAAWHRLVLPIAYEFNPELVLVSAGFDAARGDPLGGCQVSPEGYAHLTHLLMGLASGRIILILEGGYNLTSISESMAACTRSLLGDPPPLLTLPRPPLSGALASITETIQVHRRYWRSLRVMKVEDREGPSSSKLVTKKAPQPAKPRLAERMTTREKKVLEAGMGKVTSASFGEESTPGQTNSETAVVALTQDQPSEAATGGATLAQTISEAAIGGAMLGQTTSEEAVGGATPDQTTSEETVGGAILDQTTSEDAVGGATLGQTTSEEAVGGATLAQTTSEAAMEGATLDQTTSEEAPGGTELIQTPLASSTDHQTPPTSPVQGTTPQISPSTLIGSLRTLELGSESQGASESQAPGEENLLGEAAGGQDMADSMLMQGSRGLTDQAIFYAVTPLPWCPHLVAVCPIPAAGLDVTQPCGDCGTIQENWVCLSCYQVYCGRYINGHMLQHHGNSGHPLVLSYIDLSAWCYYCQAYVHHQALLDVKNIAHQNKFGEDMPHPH
Kind of assay: Inhibition of N-terminal GST tagged human HDAC6 (1 to 1215 residues) expressed in baculovirus infected insect cells using RHKKAc as substrate in presence of ATP.

The target of assay [4] is Histone deacetylase 5 (Homo sapiens, UniProt Q9UQL6). Kind of assay: Inhibition of C-terminal His tagged human recombinant HDAC5 (657 to 1123 residues) expressed in Baculovirus infected insect cells in presence of ATP. The gist of the method:
as §2

Assay [5] addresses Histone deacetylase 3/Nuclear receptor corepressor 2 (HDAC3/NCoR2) (Homo sapiens, UniProt O15379). The experiment in a line: Inhibition of human recombinant HDAC3 (1 to 428 residues)/N-terminal GST-tagged NCOR2 (395 to 489 residues) expressed in Baculovirus infected insect cells in presence of ATP. The procedure, abridged: as §2
The target of assay [6] is T2, Tyrosine-protein kinase JAK2 (Homo sapiens, UniProt O60674). Kind of assay: Inhibition of human JAK2 using poly[Glu:Tyr] as substrate in presence of [gamma-33P]-ATP.
T2 sequence (O60674 whole entry, the tested form may be a part): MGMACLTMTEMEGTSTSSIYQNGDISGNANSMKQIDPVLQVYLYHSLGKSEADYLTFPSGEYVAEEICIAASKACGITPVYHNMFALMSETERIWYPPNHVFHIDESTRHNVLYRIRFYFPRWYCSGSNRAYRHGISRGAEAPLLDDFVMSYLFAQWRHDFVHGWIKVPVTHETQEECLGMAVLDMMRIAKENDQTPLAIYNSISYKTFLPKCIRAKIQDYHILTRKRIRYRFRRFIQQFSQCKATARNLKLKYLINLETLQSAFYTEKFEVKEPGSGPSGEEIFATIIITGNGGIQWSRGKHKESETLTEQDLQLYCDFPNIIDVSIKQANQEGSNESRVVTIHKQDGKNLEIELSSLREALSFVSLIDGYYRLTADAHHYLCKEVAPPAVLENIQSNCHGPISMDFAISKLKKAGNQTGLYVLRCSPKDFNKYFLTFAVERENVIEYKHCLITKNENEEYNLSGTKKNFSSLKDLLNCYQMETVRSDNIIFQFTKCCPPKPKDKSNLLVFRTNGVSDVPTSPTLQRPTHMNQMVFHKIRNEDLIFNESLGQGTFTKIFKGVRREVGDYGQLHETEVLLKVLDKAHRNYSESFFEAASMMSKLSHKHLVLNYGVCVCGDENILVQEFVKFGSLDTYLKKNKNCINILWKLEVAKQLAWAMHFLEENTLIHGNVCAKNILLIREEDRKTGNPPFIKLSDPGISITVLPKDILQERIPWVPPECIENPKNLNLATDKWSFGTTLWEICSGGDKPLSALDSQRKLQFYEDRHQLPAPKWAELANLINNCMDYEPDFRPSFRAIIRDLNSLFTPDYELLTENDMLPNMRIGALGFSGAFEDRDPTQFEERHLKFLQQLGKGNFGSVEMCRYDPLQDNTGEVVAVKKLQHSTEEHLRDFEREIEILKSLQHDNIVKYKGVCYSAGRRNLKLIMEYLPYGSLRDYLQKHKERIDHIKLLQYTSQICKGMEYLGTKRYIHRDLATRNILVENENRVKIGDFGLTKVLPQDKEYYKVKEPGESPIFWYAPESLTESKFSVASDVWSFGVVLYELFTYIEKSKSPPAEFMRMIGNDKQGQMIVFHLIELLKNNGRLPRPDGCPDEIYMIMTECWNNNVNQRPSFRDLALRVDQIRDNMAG
Assay [7] deals with Histone deacetylase 11 (Homo sapiens) (UniProt Q96DB2). Kind of assay: Inhibition of C-terminal His tagged human recombinant HDAC11 (1 to 347 residues) expressed in Baculovirus infected insect cells at 10 uM in presence of ATP relative to control. The procedure, abridged:
as §2

The target in assay [8] is Histone deacetylase 7 (Homo sapiens) (UniProt Q8WUI4). The experiment in a line: Inhibition of N-terminal GST tagged human recombinant HDAC7 (518 to 991 residues) expressed in Baculovirus infected insect cells at 10 uM in presence of ATP relative to control. The gist of the method: as §2
Assay [9] addresses T3, Tyrosine-protein kinase JAK3 (Homo sapiens, UniProt P52333).
T3 sequence (P52333 whole entry): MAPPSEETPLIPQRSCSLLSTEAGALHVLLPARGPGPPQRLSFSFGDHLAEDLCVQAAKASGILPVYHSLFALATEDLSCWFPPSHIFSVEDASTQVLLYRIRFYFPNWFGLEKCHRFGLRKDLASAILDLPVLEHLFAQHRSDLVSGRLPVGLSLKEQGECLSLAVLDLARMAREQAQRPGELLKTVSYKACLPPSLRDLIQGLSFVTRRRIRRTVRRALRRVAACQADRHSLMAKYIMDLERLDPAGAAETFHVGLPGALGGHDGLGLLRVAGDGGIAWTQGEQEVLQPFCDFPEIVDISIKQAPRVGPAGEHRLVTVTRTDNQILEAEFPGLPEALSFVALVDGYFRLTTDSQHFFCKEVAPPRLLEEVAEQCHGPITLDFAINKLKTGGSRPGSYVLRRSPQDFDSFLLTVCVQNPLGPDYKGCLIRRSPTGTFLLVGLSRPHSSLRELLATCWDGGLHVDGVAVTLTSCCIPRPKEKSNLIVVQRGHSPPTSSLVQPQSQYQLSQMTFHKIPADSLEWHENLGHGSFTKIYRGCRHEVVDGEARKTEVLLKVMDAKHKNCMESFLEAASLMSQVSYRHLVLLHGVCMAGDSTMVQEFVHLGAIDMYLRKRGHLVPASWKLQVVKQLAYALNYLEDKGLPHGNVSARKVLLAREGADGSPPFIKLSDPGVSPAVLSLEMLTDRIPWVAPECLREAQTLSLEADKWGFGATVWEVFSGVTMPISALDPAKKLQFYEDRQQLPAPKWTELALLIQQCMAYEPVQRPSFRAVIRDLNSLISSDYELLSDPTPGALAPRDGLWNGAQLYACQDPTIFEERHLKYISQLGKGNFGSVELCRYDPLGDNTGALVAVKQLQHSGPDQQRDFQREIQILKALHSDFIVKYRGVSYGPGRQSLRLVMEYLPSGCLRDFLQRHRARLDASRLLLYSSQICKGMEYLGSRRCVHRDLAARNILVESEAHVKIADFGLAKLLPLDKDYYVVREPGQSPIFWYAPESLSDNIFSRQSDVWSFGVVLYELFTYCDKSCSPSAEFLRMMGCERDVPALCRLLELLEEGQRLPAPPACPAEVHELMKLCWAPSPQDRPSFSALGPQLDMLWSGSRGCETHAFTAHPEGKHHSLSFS
Kind of assay: Inhibition of human JAK3 using GEEEEYFELVKKKK as substrate in presence of [gamma-33P]-ATP. The procedure, abridged:
as §1

The target of assay [10] is Histone deacetylase 1 (Homo sapiens, UniProt Q13547). Kind of assay: Inhibition of C-terminal FLAG His tagged full length human recombinant HDAC1 (1 to 482 residues) expressed in baculovirus infected sf21 cells using RHKKAc as substrate in presence of ATP.
Sequence of Histone deacetylase 1 (Q13547 whole entry, the tested form may be a part): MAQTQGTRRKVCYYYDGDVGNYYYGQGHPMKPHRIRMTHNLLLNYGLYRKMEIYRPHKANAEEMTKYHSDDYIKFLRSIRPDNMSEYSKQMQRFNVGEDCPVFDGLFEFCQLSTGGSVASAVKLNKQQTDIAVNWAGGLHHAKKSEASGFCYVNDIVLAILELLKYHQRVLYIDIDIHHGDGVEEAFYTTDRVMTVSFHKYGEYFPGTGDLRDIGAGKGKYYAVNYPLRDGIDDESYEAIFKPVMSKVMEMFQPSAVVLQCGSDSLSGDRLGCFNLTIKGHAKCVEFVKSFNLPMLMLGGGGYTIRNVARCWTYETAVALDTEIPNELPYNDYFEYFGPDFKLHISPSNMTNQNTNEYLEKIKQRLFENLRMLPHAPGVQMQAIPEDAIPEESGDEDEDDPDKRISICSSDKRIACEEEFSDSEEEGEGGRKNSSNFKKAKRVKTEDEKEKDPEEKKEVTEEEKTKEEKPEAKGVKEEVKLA
Assay [11] has as its target Tyrosine-protein kinase JAK1 (Homo sapiens, UniProt P23458). Kind of assay: Inhibition of human JAK1 using poly[Glu:Tyr] as substrate in presence of [gamma-33P]-ATP. The gist of the method: as §1
Assay [12] deals with Polyamine deacetylase HDAC10 (Homo sapiens, UniProt Q969S8). Kind of assay: Inhibition of human HDAC10 using fluorogenic peptide from p53 residues 379 to 382 as substrate in presence of ATP. The procedure, abridged: as §2
Sequence of Polyamine deacetylase HDAC10 (Q969S8 whole entry, the tested form may be a part): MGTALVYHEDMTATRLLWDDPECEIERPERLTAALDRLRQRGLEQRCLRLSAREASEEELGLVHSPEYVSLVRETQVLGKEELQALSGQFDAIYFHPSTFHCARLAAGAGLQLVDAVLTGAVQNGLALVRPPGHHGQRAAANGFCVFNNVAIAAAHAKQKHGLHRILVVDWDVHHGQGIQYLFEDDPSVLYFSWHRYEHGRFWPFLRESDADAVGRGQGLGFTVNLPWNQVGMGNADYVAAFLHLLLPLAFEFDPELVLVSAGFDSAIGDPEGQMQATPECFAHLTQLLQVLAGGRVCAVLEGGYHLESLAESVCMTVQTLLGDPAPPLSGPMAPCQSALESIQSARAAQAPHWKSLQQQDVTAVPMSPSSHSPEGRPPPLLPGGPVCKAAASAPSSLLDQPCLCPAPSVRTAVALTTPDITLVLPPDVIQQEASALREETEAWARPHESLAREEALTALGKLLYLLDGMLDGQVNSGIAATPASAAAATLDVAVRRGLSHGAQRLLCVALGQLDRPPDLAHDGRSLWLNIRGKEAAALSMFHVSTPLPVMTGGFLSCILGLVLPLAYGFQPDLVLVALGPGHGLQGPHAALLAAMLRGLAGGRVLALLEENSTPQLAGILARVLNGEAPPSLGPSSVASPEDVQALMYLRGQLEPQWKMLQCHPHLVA
Assay [13] addresses Histone deacetylase 4 (Homo sapiens) (UniProt P56524). The experiment in a line: Inhibition of N-terminal GST tagged/C-terminal His tagged human recombinant HDAC4 (627 to 1084 residues) expressed in Baculovirus infected insect cells in presence of ATP. To be noted: concentration not given here. The procedure, abridged: as §2
Assay [14] addresses Histone deacetylase 9 (Homo sapiens, UniProt Q9UKV0). Kind of assay: Inhibition of HDAC9 (unknown origin) in presence of ATP. The gist of the method:
as §2

Assay [15] has as its target Histone deacetylase 8 (Homo sapiens, UniProt Q9BY41). The experiment in a line: Inhibition of C-terminal His tagged human recombinant HDAC8 (1 to 377 residues) expressed in Baculovirus infected insect cells in presence of ATP. The procedure, abridged: as §2
The subject of assay [16] is MV4-11. The experiment in a line: Antiproliferative activity against human MV4-11 cells assessed as cell viability at 10 uM after 48 hrs by CellTiter-Glo luminescent assay relative to control. The class given is functional. On the technique in general: ATP-based viability assays read luminescence as a measure of living cells.
Assay [17] relates to MOLM-14. The experiment in a line: Antiproliferative activity against human MOLM14 cells assessed as cell viability at 10 uM after 48 hrs by CellTiter-Glo luminescent assay relative to control. The class given is functional.
Assay [18] concerns KMS-12-BM. The experiment in a line: Antiproliferative activity against human KMS-12-BM cells assessed as cell viability at 10 uM after 48 hrs by CellTiter-Glo luminescent assay relative to control. The class given is functional.
The test system of assay [19] is OPM-2. Kind of assay: Antiproliferative activity against human OPM2 cells assessed as cell viability at 10 uM after 48 hrs by CellTiter-Glo luminescent assay relative to control. The class given is functional.
The target of assay [20] is T2, Tyrosine-protein kinase JAK2. Kind of assay: Binding affinity to N-terminal His tagged human recombinant JAK2 (1014 to 1132 residues) expressed in Escherichia coli after 300 mins by LC/MS analysis. To be noted: read-out: Kd(app). The procedure, abridged: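 JAK2 in Tris/glycerol/urea storage buffer was exchanged into sodium phosphate/NaCl pH 7.5 and immobilized on periodate-oxidized diol silica (Schiff base, NaBH3CN, 116 h, 4 °C), then packed into a 35 × 0.5 mm column. Compounds were run at 10 μM final (50 μM for one analyte) in 20 mM ammonium acetate pH 6.8 at 20 μL/min. Detection was by SIM [M+H]+, with DMSO as void marker. Retention time was taken from the EIC peak apex, n = 3, with runs up to 300 min.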

The subject of assay [21] is HCT-116. The experiment in a line: Antiproliferative activity against human HCT116 cells after 72 hrs by MTT assay. In kind it is functional, cell-based. The conditions noted are these: HCT-116, 72 h. (Tetrazolium assays rely on reduction of a dye to a coloured formazan, in cell work by metabolically active cells.)
Assay [22] deals with HL-60. The experiment in a line: Antiproliferative activity against human HL60 cells. In kind it is functional, cell-based.
Assay [23] has as its system MDA-MB-231. The experiment in a line: cells. The class given is functional, cell-based. The conditions noted are these: Homo sapiens, MDA-MB-231, 72 h.
Assay [24] deals with Jurkat. The experiment in a line: cells. The conditions noted are these: Homo sapiens. In kind it is functional, cell-based.
Assay [25] relates to HEL 92.1.7. Kind of assay: cells. In kind it is functional, cell-based. The conditions noted are these: Homo sapiens, HEL 92.1.7, 36 h.
Assay [26] relates to MCF7. The experiment in a line: cells. In kind it is functional, cell-based. The conditions noted are these: Homo sapiens, MCF7, 72 h.
The subject of assay [27] is PC-3. The experiment in a line: cells. The conditions noted are these: Homo sapiens, PC-3, 72 h. The class given is functional, cell-based.
Assay [28] can be described thus: cells. The class given is ADME, cell-based. To be noted: Homo sapiens, AC10, 24 h.
The test system of assay [29] is HL-60. Kind of assay: Antiproliferative activity against human HL60 cells at 4 uM after 36 hrs by PrestoBlue dye based assay relative to control. In kind it is functional.
Assay [30] concerns KMS-12-BM. Kind of assay: cells. In kind it is functional, cell-based. To be noted: Homo sapiens, 48 h.

Sequence of Histone deacetylase 5 (Q9UQL6 whole entry, the tested form may be a part): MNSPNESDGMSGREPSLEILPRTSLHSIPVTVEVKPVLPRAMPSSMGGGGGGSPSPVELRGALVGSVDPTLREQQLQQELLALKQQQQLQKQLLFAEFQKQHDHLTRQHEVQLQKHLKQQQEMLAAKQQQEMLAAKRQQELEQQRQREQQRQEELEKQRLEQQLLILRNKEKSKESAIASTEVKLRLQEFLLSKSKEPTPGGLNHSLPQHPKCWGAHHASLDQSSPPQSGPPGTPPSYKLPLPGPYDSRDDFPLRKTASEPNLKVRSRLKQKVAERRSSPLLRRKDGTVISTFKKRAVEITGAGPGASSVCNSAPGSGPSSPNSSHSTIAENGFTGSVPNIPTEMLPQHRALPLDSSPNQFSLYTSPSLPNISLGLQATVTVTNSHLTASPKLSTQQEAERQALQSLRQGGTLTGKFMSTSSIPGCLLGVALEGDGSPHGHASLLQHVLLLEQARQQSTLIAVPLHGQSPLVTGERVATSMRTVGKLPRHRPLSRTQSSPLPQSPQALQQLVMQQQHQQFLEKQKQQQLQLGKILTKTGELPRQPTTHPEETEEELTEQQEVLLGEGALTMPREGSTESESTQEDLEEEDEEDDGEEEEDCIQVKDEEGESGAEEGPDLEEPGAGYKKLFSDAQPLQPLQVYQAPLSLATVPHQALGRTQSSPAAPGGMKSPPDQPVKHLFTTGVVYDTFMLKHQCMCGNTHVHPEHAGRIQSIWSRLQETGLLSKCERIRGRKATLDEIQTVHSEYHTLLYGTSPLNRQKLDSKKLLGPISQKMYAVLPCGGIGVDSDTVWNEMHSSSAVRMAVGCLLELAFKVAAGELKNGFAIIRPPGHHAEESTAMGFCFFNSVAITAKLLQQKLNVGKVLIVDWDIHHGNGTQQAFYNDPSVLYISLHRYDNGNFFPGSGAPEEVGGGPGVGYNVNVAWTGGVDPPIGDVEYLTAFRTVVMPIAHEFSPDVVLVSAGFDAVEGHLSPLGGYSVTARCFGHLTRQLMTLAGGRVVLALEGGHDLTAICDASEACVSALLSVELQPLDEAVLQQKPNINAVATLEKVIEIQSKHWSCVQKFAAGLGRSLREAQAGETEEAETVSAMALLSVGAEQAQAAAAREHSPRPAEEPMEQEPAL
Sequence of Tyrosine-protein kinase JAK1 (P23458 whole entry, the tested form may be a part): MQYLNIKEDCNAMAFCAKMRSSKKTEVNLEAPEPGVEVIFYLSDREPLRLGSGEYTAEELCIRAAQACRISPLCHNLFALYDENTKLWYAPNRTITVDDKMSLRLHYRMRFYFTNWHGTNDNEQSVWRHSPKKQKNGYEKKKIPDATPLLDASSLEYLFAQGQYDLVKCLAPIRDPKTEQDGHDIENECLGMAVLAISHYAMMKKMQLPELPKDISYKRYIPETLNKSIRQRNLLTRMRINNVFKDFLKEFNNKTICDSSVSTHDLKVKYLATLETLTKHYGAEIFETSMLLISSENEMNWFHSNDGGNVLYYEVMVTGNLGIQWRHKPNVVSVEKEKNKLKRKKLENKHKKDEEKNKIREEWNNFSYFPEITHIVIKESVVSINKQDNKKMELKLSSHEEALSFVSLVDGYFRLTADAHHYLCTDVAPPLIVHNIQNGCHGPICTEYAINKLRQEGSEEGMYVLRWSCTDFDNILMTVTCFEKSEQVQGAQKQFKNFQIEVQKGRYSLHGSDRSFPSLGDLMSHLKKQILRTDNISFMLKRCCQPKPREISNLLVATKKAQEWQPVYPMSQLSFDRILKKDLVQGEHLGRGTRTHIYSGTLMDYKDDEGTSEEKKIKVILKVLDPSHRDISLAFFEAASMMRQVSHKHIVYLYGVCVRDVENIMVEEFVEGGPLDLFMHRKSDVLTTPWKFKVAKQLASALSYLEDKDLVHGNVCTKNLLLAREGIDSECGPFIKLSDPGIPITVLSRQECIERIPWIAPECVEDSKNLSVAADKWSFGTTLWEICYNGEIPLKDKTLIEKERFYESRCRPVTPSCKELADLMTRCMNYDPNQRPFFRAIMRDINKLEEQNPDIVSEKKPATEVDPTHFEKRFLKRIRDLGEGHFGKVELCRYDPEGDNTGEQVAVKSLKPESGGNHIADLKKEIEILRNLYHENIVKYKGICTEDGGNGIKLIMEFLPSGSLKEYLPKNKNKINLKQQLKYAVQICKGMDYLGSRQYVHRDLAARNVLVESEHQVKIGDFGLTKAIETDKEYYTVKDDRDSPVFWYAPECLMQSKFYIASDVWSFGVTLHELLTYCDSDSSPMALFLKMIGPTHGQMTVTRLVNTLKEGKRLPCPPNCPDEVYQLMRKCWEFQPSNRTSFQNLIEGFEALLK
Sequence of Histone deacetylase 2 (Q92769 whole entry, the tested form may be a part): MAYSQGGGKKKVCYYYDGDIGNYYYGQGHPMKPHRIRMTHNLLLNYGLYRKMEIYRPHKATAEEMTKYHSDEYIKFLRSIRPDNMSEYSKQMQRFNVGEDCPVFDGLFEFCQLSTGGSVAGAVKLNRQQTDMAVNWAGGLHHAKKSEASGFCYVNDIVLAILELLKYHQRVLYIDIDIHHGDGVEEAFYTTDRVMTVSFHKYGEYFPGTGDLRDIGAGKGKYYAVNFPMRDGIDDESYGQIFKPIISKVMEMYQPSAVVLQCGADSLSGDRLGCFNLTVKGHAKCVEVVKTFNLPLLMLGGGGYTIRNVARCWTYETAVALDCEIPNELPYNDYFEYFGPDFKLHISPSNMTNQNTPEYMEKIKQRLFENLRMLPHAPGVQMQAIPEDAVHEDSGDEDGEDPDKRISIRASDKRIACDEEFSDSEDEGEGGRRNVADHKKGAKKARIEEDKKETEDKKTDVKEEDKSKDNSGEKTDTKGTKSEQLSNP

The term IC50 denotes the concentration that gives 50% inhibition. Usually inhibition stands for how much of the control response was suppressed. As to `CC(CCCCCC(=O)NO)n1cc(-c2ncnc3[nH]ccc23)cn1` (stereo unspecified), the 50% inhibitory concentration (IC50) in assay [1] stood at 144 nM; in assay [2], 47 nM; in [3], 1 nM; in assay [4] it was 7400 nM; in assay [5], 24 nM; in assay [6], 65 nM. Also, the IC50 in assay [9] stood at 436 nM; in [10], 6 nM; in [11] it was 11 nM; in assay [12], 31 nM; in [14], 8500 nM; in [15], 310 nM. For the same molecule, the inhibition in assay [7] was found to be 40%; in assay [8], 33%; in assay [13] it was 8%.
Turning to `N#CC[C@H](C1CCCC1)n1cc(-c2ncnc3[nH]ccc23)cn1` [RUXOLITINIB], the Activity in assay [16] was found to be 52%; in assay [17], 73%; in assay [18], 59%; in [19], 74%.
`O=C(/C=C/c1ccc(NCCCn2cc(-c3ncnc4[nH]ccc34)cn2)cc1)NO`: the Kd in assay [20] turned out to be 200 nM. Also, the IC50 in assay [3] is 148 nM; in assay [6], 502 nM; in [21], 25300 nM; in assay [22] it was over 10000 nM; in assay [23], 13300 nM; in assay [24] it was over 4000 nM. Also, the IC50 in assay [25] was over 4000 nM; in assay [10], 2650 nM; in assay [26], 14400 nM; in assay [27], 17000 nM.
On to `O=C(CCCCCCOc1ccc2cc1COC/C=C/COCc1cccc(c1)-c1ccnc(n1)N2)NO`, for which the IC50 amounted to 2070 nM in assay [28]; 4000 nM in assay [22]; 1190 nM in [24]; 940 nM in assay [25]; 2110 nM in [30]. This molecule returned an Activity in [29] of 47%.

These data come from ChEMBL document CHEMBL4028864 (J Med Chem, 2017).
